Consider 84 variants from the RNAGym collection of RNA variant scans (doi:10.1126/science.aae0568).

Fewer inactive variants are shown than the library holds.

The chains are these.
B1: tRNA (parent)
chain: GUUCCGUUGGCGUAAUGGUAACGCGUCUCCCUCCUAAGGAGAAGACUGCGGGUUCGAGUCCCGUACGGAACG

The data set covers variants of B1. Description: yeast fitness relative to wild type (ratio to wild type); higher = fitter; tRNA-Arg(CCU), competitive growth, 37 C, YPD. Summed up: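 The tRNA-Arg(CCU) gene variants were made by chemical synthesis with a 3% per-site mutation rate at 69 sites and inserted at the native genomic locus of Saccharomyces cerevisiae. After pooling, the strains were competed in YPD at 37°C for 24 hours in six parallel replicates. Gene amplicons from the start population and each end population were read by 100-nucleotide paired-end sequencing, and Darwinian fitness relative to wild type was taken from genotype frequency changes. Genotypes needed ≥ 100 starting reads, and estimates < 0.5 were set to 0.5.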
With A14G A36G A43C A65U, the yeast fitness was not above 0.5.

In the case of A14G A36U G58C, the yeast fitness was not above 0.5. The figure for A14G A40C U59G C60G is not above 0.5; for A14C G25C C27G C34U U35A G38A G56A U59G it is not above 0.5; for A14G C24A U26A C27G U32C C60U it is not above 0.5. A14G C24U A36C A43U A69U: the yeast fitness is not above 0.5. A14G A40U G44A A65U: the yeast fitness was not above 0.5. Take A14C C27G U35C C46G A65G: the yeast fitness was not above 0.5. As to A14C C61A, the yeast fitness came to 0.604.

For A14C C61U, the yeast fitness was 0.626. As for A14C C31G A37U G39C A42C, the yeast fitness was not above 0.5. For A14C C34A G38C, the yeast fitness is not above 0.5.

A14G A21C A37G: the yeast fitness was 0.562. For the variant A14C C55A G58A, the yeast fitness amounted to 0.55. Under A14C U16C C55U A70G stands not above 0.5. Under A14G A43C C66G A69U stands not above 0.5; under A14C C62U A69C, not above 0.5; under A14C G18C G41C, 0.662. As to A14G A21U U59A, the yeast fitness is not above 0.5. Turning to A14C C60A A70U, the yeast fitness was not above 0.5. Consider A14G A37U C61A, for which the yeast fitness is not above 0.5.

In the case of A14C U32G C34G A43U G58C G67U, the yeast fitness was not above 0.5. For A14G A21C C29A, the yeast fitness came to 0.586. Under A14G A43U G50U G68C stands not above 0.5; under A14C C49G A69C, not above 0.5. For the variant A14C C55A A69C, the yeast fitness is not above 0.5.

A14G A40C C60G: the yeast fitness was found to be 0.757.

With A14G A15C G67U, the yeast fitness is 0.62. For the variant A14C C46U U53A, the yeast fitness was not above 0.5. With A14G A15U C61U, the yeast fitness was not above 0.5.

On to A14C U19G C31G C33U A42G U64C A65G, for which the yeast fitness is not above 0.5. A14C G18A C31G C33U A37C A65U: the yeast fitness was not above 0.5. For A14G A45G A65U G68C, the yeast fitness was not above 0.5. Regarding A14G A21C C33A A43U C62U, the yeast fitness turned out to be 0.558. Take A14G A21G C22U: the yeast fitness came out at 0.555. Consider A14G A20U A40G U54C, for which the yeast fitness was not above 0.5. A14C C27A A37G G51C: the yeast fitness came to 0.615.

As for A14G C22G U35G A40C A70U, the yeast fitness is not above 0.5. On to A14C C27G C46G A65G, for which the yeast fitness turned out to be 0.576. Turning to A14C U47C A70U, the yeast fitness came to 0.614. The figure for A14C U32G G39C is not above 0.5. Under A14C G50A stands 0.612; under A14C G50U, 0.708.

For the variant A14C G56A, the yeast fitness is 0.762. With A14C U16C A40U G51C A69C, the yeast fitness stood at 0.639.

Take A14G A21G C27U A45C G48C: the yeast fitness is not above 0.5. Consider A14C G17A G48C C55U G63U, for which the yeast fitness is not above 0.5. In the case of A14C C30G A37G A45G G50A U59C G67C, the yeast fitness was not above 0.5. Take A14C G25C C62U: the yeast fitness was not above 0.5. The figure for A14C G25A A36C G44A is 0.571; for A14C U19A A45U it is not above 0.5; for A14G A15U U35C it is not above 0.5. As for A14G C22G U35C A57C, the yeast fitness was not above 0.5. Consider A14C U32G G56A, for which the yeast fitness was not above 0.5. Take A14C C27A G39A C55U A70G: the yeast fitness is not above 0.5.

For the variant A14C U19G U32A, the yeast fitness is not above 0.5. The figure for A14C U28G C55G G68C is not above 0.5; for A14G A20C C66U it is 0.665; for A14C C46U G50C C61A A70C it is not above 0.5.

On to A14C G25A C33G A36U A45G G52C A70C, for which the yeast fitness was found to be 0.556. Regarding A14C C34U, the yeast fitness is not above 0.5. In the case of A14C C34G, the yeast fitness came out at 0.577.

A14G A20C A43U C55G: the yeast fitness is not above 0.5.

Turning to A14C G56A A69C, the yeast fitness came out at 0.578.

For the variant A14G A20G U47A G58C, the yeast fitness was not above 0.5.

For the variant A14G A40U G58C, the yeast fitness came out at 0.706. The figure for A14C U19C C27A G41C A42U C66U is 0.582.

Take A14C G17C C27U U47G: the yeast fitness was not above 0.5. Under A14C G41A A43C stands not above 0.5. As to A14C C27A U54A A69G, the yeast fitness turned out to be 0.647. On to A14G A15G G56A, for which the yeast fitness turned out to be 0.567. As to A14C C66G G68C, the yeast fitness is not above 0.5. As to A14G A20G, the yeast fitness came to 0.883. On to A14G A20U, for which the yeast fitness was found to be 0.942. On to A14G A20C, for which the yeast fitness was 0.813. As to A14C U47C C55U G68C, the yeast fitness is not above 0.5. With A14C U19A C22U A45C, the yeast fitness is not above 0.5. On to A14C U26A C34U C55G G68A, for which the yeast fitness was not above 0.5.

Take A14C G23A C29U U35C C55G: the yeast fitness is 0.627. The figure for A14G A20C A57G is 0.677; for A14G A15C A21G C46A A69U it is not above 0.5; for A14C G18A G48A it is not above 0.5. The figure for A14G A42G C55A is not above 0.5. As for A14G A15G G44A, the yeast fitness is not above 0.5.
